This is an account of results in ChEMBL document CHEMBL1122327, “Replacement of aromatic or heteroaromatic groups in nonsteroidal antiinflammatory agents with the ferrocene group” (1983).

Active and inactive are the calls of the source. The calls are words filed in the database; no cut-off is given here.

For assay [1], the species on record is Homo sapiens. Briefly: Evaluated for the inhibition of platelet aggregation at dose of 100 uM. The class given is functional. The procedure, abridged:
(§1)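 Human platelet-rich plasma from citrated blood of volunteers who had taken no drugs for at least 10 days, adjusted to 300 000 platelets/μL with platelet-poor plasma. Compound added in PEG 300, then 8 min at 37 °C and 2 min equilibration with stirring at 1200 rpm. Collagen added to trigger aggregation. Maximum rise in light transmission measured within 1–2.5 h of the blood draw; % inhibition calculated against control.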

For assay [2], the species on record is Homo sapiens. Briefly: Evaluated for the inhibition of serotonin release from platelets at dose of 20 uM. The class given is functional. The procedure, abridged:
(§2)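 Human platelet-rich plasma at 300 000 platelets/μL, loaded with [3H]5-HT (0.5 μM final, 50 μCi/μmol) for 30 min at room temperature. Compound added in PEG 300 and incubated 10 min at 37 °C, then stirred with collagen (1.6 μL/mL final) for 5 min. Reaction stopped with EDTA and samples centrifuged. Supernatant radioactivity counted by scintillation; % inhibition calculated against vehicle-treated plasma.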

The species named for assay [3] is Homo sapiens. In words: Evaluated for the inhibition of platelet aggregation at dose of 20 uM. The class given is functional. The procedure, abridged:
as §1

Assay [4] deals with Rattus norvegicus. Briefly: Evaluated for the percentage inhibition by adjuvant arthritis test at a dose of 100 mg/kg administarted perorally; Inactive. The class given is functional, organism-based. Further details: dose 100 mg/kg.
The species entered for assay [5] is Homo sapiens. In words: Evaluated for the inhibition of serotonin release from platelets at dose of 100 uM. It is filed as functional. The procedure, abridged: as §2
Assay [6] is filed under the species Homo sapiens. In words: Percent inhibition of collagen-induced platelet aggregation at a concentration of 20 uM. It is filed as functional. The procedure, abridged: (§3)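 Human platelet-rich plasma from drug-free volunteers (citrated blood, 450 g spin), adjusted to 300 000 platelets/μL with platelet-poor plasma. Compound in PEG 300 preincubated 8 min at 37 °C, then 2 min equilibration with stirring at 1200 rpm. Aggregation triggered with collagen; maximum rise in light transmission read by aggregometer. Percent inhibition calculated against control. Runs done 1–2.5 h after blood draw.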

Assay [7] is filed under the species Homo sapiens. Briefly: percent inhibition of serotonin release from platelets at a concentration of 100 uM. The class given is functional. The procedure, abridged:
(§4)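 Human platelet-rich plasma at 300 000/μL, loaded with [3H]5-HT (0.5 μM final) for 30 min at room temperature. Compound in PEG 300 incubated 10 min at 37 °C, then stirred with collagen (1.6 μL/mL final) for 5 min and stopped with EDTA. After centrifugation, supernatant radioactivity was counted by scintillation. Percent inhibition calculated against vehicle-treated plasma.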

Assay [8] is filed under the species Homo sapiens. Briefly: percent inhibition of serotonin release from platelets at a concentration of 20 uM. The class given is functional. The procedure, abridged:
as §4

Assay [9] relates to Rattus norvegicus. In words: Evaluated for the percentage inhibition by adjuvant arthritis test at a dose of 50 mg/kg administarted perorally. It is filed as functional. The following applies: route oral.
For assay [10], the species on record is Homo sapiens. In words: Percent inhibition of collagen-induced platelet aggregation at a concentration of 100 uM. It is filed as functional. The procedure, abridged: as §3
Assay [11] concerns Rattus norvegicus. In words: Evaluated for the percentage inhibition by adjuvant arthritis test at a dose of 25 mg/kg administarted perorally; Inactive. It is filed as functional, organism-based. Further details: dose 25 mg/kg.
Assay [12] relates to Rattus norvegicus. Briefly: Evaluated for the percentage inhibition by adjuvant arthritis test at a dose of 50 mg/kg administarted perorally; Inactive. The class given is functional, organism-based. Further details: dose 50 mg/kg.

Take “Methyl 5-Ferrocenoyl-1-methyl-1H-pyrrole-2-acetate”: the inhibition in the assay listed under Homo sapiens [1] stood at 6%; in the assay filed under Homo sapiens [2] it was 3%; in the assay filed under Homo sapiens [3], 0%; in the assay filed under Homo sapiens [5], 0%. Moreover, the inhibition entry with Rattus norvegicus [4] was “inactive”.

`Cc1ccc(C(=O)c2ccc(CC(=O)O)n2C)cc1` [TOLMETIN]: the inhibition at 20 µM in the assay filed under Homo sapiens [6] was found to be 74%; in the assay listed under Homo sapiens [8], 90%. For the same compound, the figures for the inhibition at 100 µM in the assay filed under Homo sapiens [7] and in the assay listed under Homo sapiens [10] were 88% and 85%, respectively. The inhibition in vivo at 50 mg/kg in the assay with Rattus norvegicus [9] was determined as 34%.

Regarding “calcium salt of 4-Ferrocenoyl-1-methyl-1H-pyrrole-2-acetate”, the inhibition amounted to 3% in the assay listed under Homo sapiens [1], 10% in the assay listed under Homo sapiens [2], 2% in the assay listed under Homo sapiens [3] and 12% in the assay filed under Homo sapiens [5]. Besides, the inhibition entry in the assay with Rattus norvegicus [4] was “inactive”.

For the compound “4-(3-Ferrocenoyl-cyclopenta-2,4-dienyl)-4-oxo-butyric acid”, the inhibition in the assay listed under Homo sapiens [1] worked out at 8%; in the assay filed under Homo sapiens [2], 29%; in the assay filed under Homo sapiens [3], 0%; in the assay filed under Homo sapiens [5], 64%. Also, in the assay on Rattus norvegicus [11], the inhibition result was “inactive”.

For “2-{5-[3-(4-Methyl-benzoyl)-Ferrocenoyl]-cyclopenta-1,3-dienyl}-acetamide”, the inhibition in the assay listed under Homo sapiens [1] amounted to 15%; in the assay listed under Homo sapiens [2], 0%; in the assay listed under Homo sapiens [3], 4%; in the assay filed under Homo sapiens [5], 34%. Moreover, in the assay with Rattus norvegicus [4], the inhibition result is “inactive”.

Regarding “(3-Ferrocenoyl-cyclopenta-2,4-dienyl)-acetic acid”, the inhibition in the assay listed under Homo sapiens [1] stood at 6%; in the assay listed under Homo sapiens [2], 0%; in the assay listed under Homo sapiens [3], 5%; in the assay filed under Homo sapiens [5], 16%. Further, the inhibition entry in the assay with Rattus norvegicus [4] is “inactive”.

On to “2-[2-(3-Cyclopenta-2,4-dienylmethyl-Ferrocenoyl)-2-oxo-ethyl]-benzoic acid”, for which the inhibition in the assay listed under Homo sapiens [1] was 28%; in the assay filed under Homo sapiens [2] it was 3%; in the assay filed under Homo sapiens [3], 7%; in the assay listed under Homo sapiens [5], 0%. Also, in the assay with Rattus norvegicus [12], the inhibition entry is “inactive”.

Regarding `O=C(O)CCC(=O)c1ccc(-c2ccccc2)cc1` [FENBUFEN], in the assay on Rattus norvegicus [9], the inhibition in vivo at 50 mg/kg turned out to be 71%.

In the case of “[3-(Cyclopenta-2,4-ferrocenoyl)-4-(4-methyl-benzoyl)-cyclopenta-1,3-dienyl]-acetic acid”, the inhibition in the assay listed under Homo sapiens [1] was found to be 6%; in the assay listed under Homo sapiens [2] it was 0%; in the assay listed under Homo sapiens [3], 2%; in the assay filed under Homo sapiens [5] it was 23%. Moreover, the inhibition entry in the assay on Rattus norvegicus [4] was “inactive”.

As to “4-Ferrocenoyl-1-methyl-1H-pyrrole-2-acetate”, the inhibition in the assay filed under Homo sapiens [1] turned out to be 27%; in the assay filed under Homo sapiens [2], 32%; in the assay filed under Homo sapiens [3] it was 20%; in the assay listed under Homo sapiens [5], 60%. Further, in the assay on Rattus norvegicus [12], the inhibition result is “inactive”.

Take `CC(C(=O)O)c1ccc(-c2ccccc2)c(F)c1` (stereo unspecified) [FLURBIPROFEN]: the results for the inhibition at 20 µM in the assay filed under Homo sapiens [6] and in the assay listed under Homo sapiens [8] were 88% and 86%, respectively. In addition, the inhibition at 100 µM in the assay filed under Homo sapiens [7] amounted to 90%; in the assay listed under Homo sapiens [10], 89%. The inhibition in vivo at 50 mg/kg with Rattus norvegicus [9] was found to be 55%.
